Experimental data: ChEMBL document CHEMBL4422614 (Eur J Med Chem, 2019)
Activity calls are given as the source filed them. The calls are words filed in the database; no cut-off is given here.

Experiments:
[1] = Antioxidant activity assessed as trolox equivalent of AAPH-induced radical scavenging activity at 10 to 20 uM preincubated for 10 mins followed by AAPH addition measured every minute for 120 mins by ORAC fluorescein assay; format: functional
Outline: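 ORAC values are expressed as trolox equivalents, mean ± SD of three independent experiments.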

[2] = tested on: Mus musculus; test: Cognition enhancement activity in amyloid beta (25 to 35 residues) induced C57BL/6J mouse model of Alzheimer's disease assessed as decrease in escape latancy at 4 mg/kg/day, ig administered for 26 consecutive days by Morris water maze test; format: functional, organism-based
Outline: (§1)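 Mice were randomized into 7 groups. All except sham got an ICV injection of Aβ25-35 (3 nmol); sham got the same volume of saline ICV. Dosing was intragastric daily for 26 days, with 0.5% CMC-Na as vehicle for sham and model. Body weight, diarrhea and emesis-like behavior were monitored.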

[3] = tested on: Mus musculus; test: Cognition enhancement activity in amyloid beta (25 to 35 residues) induced C57BL/6J mouse model of Alzheimer's disease assessed as swimming speed at 30 mg/kg/day, ig administered for 26 consecutive days by Morris water maze test (reference value: 15.6 +/- 2.4 cm/sec); format: functional; outline: as §1
[4] = tested on: Mus musculus; test: Cognition enhancement activity in amyloid beta (25 to 35 residues) induced C57BL/6J mouse model of Alzheimer's disease assessed as swimming path length in virtual platform at 4 mg/kg/day, ig administered for 26 consecutive days by Morris water maze test (10.2 +/- 3.2 cm); format: functional; outline: as §1
[5] = tested on: Mus musculus; test: Cognition enhancement activity in amyloid beta (25 to 35 residues) induced C57BL/6J mouse model of Alzheimer's disease assessed as swimming time in effective region at 4 mg/kg/day, ig administered for 26 consecutive days by Morris water maze test (4.3 +/- 1.3 sec); format: functional; outline: as §1
[6] = tested on: Mus musculus; test: (§2) Neuroprotection in amyloid beta (25 to 35 residues) induced C57BL/6J mouse model of Alzheimer's disease assessed as reduction in ratio of apoptotic neuron in CA1 hippocampus region at 4 mg/kg/day, ig administered for 26 consecutive days by hematoxylin and eosin staining-based light microscopic analysis (reference value: 40.6 +/- 12.5%); format: ADME, organism-based; set-up: scale not given: the % may be the effect or the level left; settings: in vivo, po
Outline: (§3)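 Hippocampal CA1, CA3 and DG neurons were stained with H&E after the Aβ25-35 ICV model and 26-day intragastric dosing. Denatured cell index = denatured cells/total cells, n = 5. Values are mean ± SD, two-way ANOVA versus model.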

[7] = tested on: Mus musculus; test: as §2, with “CA3” for “CA1”, “80.2” for “40.6”, “8.6%)” for “12.5%)”; format: ADME, organism-based; set-up: scale not given: the % may be the effect or the level left; settings: in vivo, po; outline: as §3
[8] = tested on: Mus musculus; test: as §2, with “DG” for “CA1”, “55.8” for “40.6”, “7.2%)” for “12.5%)”; format: ADME, organism-based; set-up: scale not given: the % may be the effect or the level left; settings: in vivo, po; outline: as §3
[9] = in vitro; settings: PAMPA

COc1ccc(C2CNC(=O)C2)cc1OC1CCCC1 (centres undefined) [ROLIPRAM]
Activity [1]: 0.07 equiv
Activity [2]: Active
Activity [3]: 15.1 cm/s
Activity [4]: 16.5 cm
Time [5]: 5.7 s
Activity [6]: 33.5%
Activity [7]: 41.1%
Activity [8]: 25.7%
Papp at 10 h, 100 ug/ml [9]: 18.9 ×10⁻⁶ cm/s
